Laboratory results as given in publication PMC5484360 (Journal of Applied Toxicology, 2017).
Like-named read-outs stand apart in the source and are kept apart here.

What was measured:
[1] = type: in vitro ADME, human; details: Protocol 2B; for Jss (steady state flux through the SC) / kp (permeation coefficient) / Mass balance / tlag (lag time): human SC; for Mass balance: 22 h; for tlag (lag time): from non-linear regression of cumulative amount penetrated vs. time
Summary of the method: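 Isolated SC on 0.22 μm SuPor membrane, thickness by digital micrometer; flow-through cells at 32°C, stirred, receptor DPBS+ at 25 μl/min, equilibrated ≥30 min before dosing; 22 h occluded incubation; donor sampled pre/post; SC dissolved in 1M NaOH, radioactivity counted with washes for mass balance. Jss from earliest linear slope, membrane-corrected; kp = Jss/C; KSC/v·HSC and DSC/HSC² by non-linear Fick's-second-law fit of cumulative absorbed vs time.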

[2] = type: in vitro ADME; details: Protocol 1, pig skin, 30 min exposure, infinite dose, mean (%CV)
Summary of the method: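 Pig skin was shaved, trimmed to 2–3 mm and defatted, then mounted as 32 mm discs in Franz cells over 9 g l–1 NaCl and equilibrated 1 h at 32°C with stirring. Infinite dose (350 μl cm–2), 30 min exposure, excess removed, then 15 weighed tape strips over 18 mm, extracted with methanol. HSC came from TEWL; depth profiles were fitted to Fick's 2nd-law solution for KSC/v and DSC/HSC².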

[3] = type: in vitro ADME, human
[4] = Protocol 1, human skin, 30 min exposure, infinite dose, mean (%CV)
[5] = human skin, Equation (10) non-linear regression, mean (%CV)

| Jss (steady state flux through the SC) [1] [ng/cm^2] | kp (permeation coefficient) [1] [nm/s] | Mass balance [1] [%] | tlag (lag time) [1] [h] | KSC/v [2] | KSC/v ([2]; listed as caffeine) | KSC/v [3, 4] | KSC/v ([3]; Protocol 1, human skin, 30 min exposure, infinite dose, mean (%CV), listed as caffeine) | KSC/v [1, 5] | DSC/HSC ^2 [2] | KSC/v ([2]; listed as 7‐EC) | DSC/HSC ^2 [3, 4] | KSC/v ([3]; Protocol 1, human skin, 30 min exposure, infinite dose, mean (%CV), listed as 7‐EC) | KSC/v ([3]; Protocol 1, single human donor in duplicate, 30 min exposure) | KSC/v ([3]; Protocol 1, single human donor in duplicate, 90 min exposure) | DSC/HSC ^2 [1, 5] | Structure (SMILES) |
| --- | --- | --- | --- | --- | --- | --- | --- | --- | --- | --- | --- | --- | --- | --- | --- | --- |
| 2699031 | 2.33 ± 1.33 | 99.2 ± 2.5 | 2.13 ± 0.16 |  |  |  |  |  |  |  |  |  |  |  |  | Oc1cccc(O)c1 [Resorcinol] |
| 1261429 | 1.54 ± 1.11 | 99.7 ± 1.3 | 1.82 ± 1.02 | 1.27 (31%) | 1.27 | 2.68 (20%) | 2.68 | 2.63 (70%) |  |  |  |  |  |  |  | Cn1c(=O)c2c(ncn2C)n(C)c1=O [Caffeine] |
| 225 | 0.95 ± 1.88 | 97.3 ± 1.4 | 0.001 ± 0.004 | 89.5 (4.6%) |  | 39.5 (19%) |  | 0.019 (34%) | 0.10 (44%) h^‐1 | 89.5 | 0.030 (55%) h^‐1 | 39.5 | 34.5 ± 6.4 | 46.0 ± 1.4 | 0.078 (26%) h^‐1 | CCOc1ccc2ccc(=O)oc2c1 [7‐Ethoxycoumarin] |
